Source: publication PMC2800315 (Japanese Journal of Clinical Oncology, 2009)
Like-named read-outs stand apart in the source and are kept apart here.

Experiments:
[1] = patients with advanced cancer, cited from earlier work; for AUCτ: mean
[2] = Pharmacokinetics of RAD001 in blood, Phase I once-daily oral dosing; assay type: in vivo, Japanese patients; conditions: for CL/F / AUC / Cmax: mean ± SD; for AUC / Cmax / Tmax: human, whole blood, oral; for AUC: AUCτ, 0 to 24 h
In short: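 Adults aged ≥20 years, Japanese, with refractory advanced tumours; strong CYP3A4 inhibitors or inducers excluded. Oral dosing once daily at 2.5, 5 or 10 mg in continuous 28-day cycles. Per cohort: Cmax, tmax, AUC 0–24 h and CL/F. Descriptive statistics, means ± SD.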

[3] = 2.5 mg/day, Day 1, 2.5 mg/day (n = 3)
[4] = 2.5 mg/day, Day 15, 2.5 mg/day (n = 3)
[5] = 5 mg/day, Day 1, 5 mg/day (n = 3)
[6] = 5 mg/day, Day 15, 5 mg/day (n = 3)
[7] = 10 mg/day, Day 1, 10 mg/day (n = 3)

Question: For `CO[C@H]1C[C@@H]2CC[C@@H](C)[C@@](O)(O2)C(=O)C(=O)N2CCCC[C@H]2C(=O)O[C@H]([C@H](C)C[C@@H]2CC[C@@H](OCCO)[C@H](OC)C2)CC(=O)[C@H](C)/C=C(\C)[C@@H](O)[C@@H](OC)C(=O)[C@H](C)C[C@H](C)/C=C/C=C/C=C/1C` [RAD001, everolimus], which Cmax ([1]; daily dose 5 mg, mean ± SD) is on record?
Answer: Its Cmax is 32 ± 9 ng/mL.

Question: And the AUCτ ([1]; daily dose 5 mg)?
Answer: The AUCτ was 238 ± 77 ng·h/mL.

Question: And the AUCτ ([1]; daily dose 10 mg)?
Answer: The AUCτ was 514 ± 231 ng·h/mL.

Question: And the CL/F ([2]; Day 15, 2.5 mg/day (n = 3))?
Answer: Its CL/F is 19.1 ± 3.26 L/h.

Question: And the CL/F ([2]; Day 15, 5 mg/day (n = 3))?
Answer: Its CL/F is 9.94 ± 3.21 L/h.

Question: And the CL/F ([2]; Day 15, 10 mg/day (n = 3))?
Answer: The CL/F was 14.3 ± 2.23 L/h.

Question: What about the “Time at which Cmax was apparent” value ([2]; after administration of a single oral dose) of the same compound?
Answer: The value was 2 h.

Question: And the “Time to Cmax” value ([2]; after oral administration)?
Answer: The value was 1 to 2 h.

Question: And the “Increase of Cmax and AUCτ with dose” value ([2]; day 1, 2.5 to 10 mg)?
Answer: Its value is “almost dose-proportionally”.

Question: And the “Exposure (AUCτ) after multiple dosing (day 15) relative to single dose (day 1)” value ([2]; days 1 and 15)?
Answer: The value was “about twice”.

Question: And the AUC [2, 3]?
Answer: The AUC was 85.2 ± 18.7 ng·h/mL.

Question: And the AUC [2, 4]?
Answer: Its AUC is 134 ± 24.1 ng·h/mL.

Question: And the Cmax [2, 3]?
Answer: Its Cmax is 15.1 ± 2.48 ng/mL.

Question: And the Cmax [2, 4]?
Answer: Its Cmax is 16.8 ± 1.33 ng/mL.

Question: What about the Tmax ([2]; 2.5 mg/day, tmax Median, Day 1, 2.5 mg/day (n = 3)) of the same compound?
Answer: The Tmax was 1.98 h.

Question: What about the Tmax ([2]; 2.5 mg/day, tmax Range, Day 1, 2.5 mg/day (n = 3)) of the same compound?
Answer: The Tmax was 0.98 to 2 h.

Question: What about the Tmax ([2]; 2.5 mg/day, tmax Range, Day 15, 2.5 mg/day (n = 3)) of the same compound?
Answer: The Tmax was 1 to 1.98 h.

Question: What about the AUC [2, 5] of the same compound?
Answer: Its AUC is 211 ± 50 ng·h/mL.

Question: What about the AUC [2, 6] of the same compound?
Answer: The AUC was 543 ± 189 ng·h/mL.

Question: And the Cmax [2, 5]?
Answer: Its Cmax is 31.5 ± 3.4 ng/mL.

Question: And the Cmax [2, 6]?
Answer: The Cmax was 57.6 ± 17.6 ng/mL.

Question: And the Tmax ([2]; 5 mg/day, tmax Median, Day 15, 5 mg/day (n = 3))?
Answer: The Tmax was 1.98 h.

Question: And the Tmax ([2]; 5 mg/day, tmax Range, Day 1, 5 mg/day (n = 3))?
Answer: The Tmax was 1 to 1.95 h.

Question: What about the Tmax ([2]; 5 mg/day, tmax Range, Day 15, 5 mg/day (n = 3)) of the same compound?
Answer: The Tmax was 1.93 to 1.98 h.

Question: What about the AUC [2, 7] of the same compound?
Answer: Its AUC is 401 ± 51.6 ng·h/mL.

Question: What about the Cmax [2, 7] of the same compound?
Answer: The Cmax was 49.4 ± 14.8 ng/mL.

Question: What about the Cmax ([2]; 10 mg/day, Day 15, 10 mg/day (n = 3)) of the same compound?
Answer: The Cmax was 65.9 ± 1.4 ng/mL.

Question: What about the Tmax ([2]; 10 mg/day, tmax Median, Day 1, 10 mg/day (n = 3)) of the same compound?
Answer: The Tmax was 2 h.

Question: What about the Tmax ([2]; 10 mg/day, tmax Median, Day 15, 10 mg/day (n = 3)) of the same compound?
Answer: The Tmax was 2.02 h.

Question: What about the Tmax ([2]; 10 mg/day, tmax Range, Day 1, 10 mg/day (n = 3)) of the same compound?
Answer: Its Tmax is 1.92 to 2 h.

Question: What about the Tmax ([2]; 10 mg/day, tmax Range, Day 15, 10 mg/day (n = 3)) of the same compound?
Answer: Its Tmax is 2 to 2.2 h.

Question: And the “Time to steady state (Cmin)” value ([2]; repeated once-daily oral dosing)?
Answer: The value was about 8 days.
